Laboratory results reported in article PMC11397428 (Science Advances, 2024).
In brackets after ≈: the same amount, converted by molar mass. Where a SMILES comes first, the peptide text is derived from it. The star is where a group is joined. Phenylacetyl(4-Ph) = O=C(Cc1ccc(-c2ccccc2)cc1)*

Columns and labels:
BMDMs = assay: Endocytosis mode of FITC-BLKR with endocytosis inhibitors; type: cell-based, mouse; settings: FITC-BLKR 16 μM, 15 min; EIPA 50 μM, CPZ 40 μM, Filipin III 5 μg ml^−1; n = 3
red blood cells (RBCs) = assay: Hemolysis assay; type: cell-based, New Zealand rabbit; settings: 3 hours, 37°C, PBS; for hemolytic activity: 256 μM, n = 9
Summary of the method: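 Freshly drawn rabbit blood diluted tenfold in PBS. RBCs pelleted and washed eight times with PBS. Peptide stocks made in PBS at 512 μM and diluted twofold six times. RBCs incubated with peptide for 3 hours at 37°C; 1% Triton X-100 as positive control, PBS as negative control. Samples spun at 10,000 rpm for 10 min; hemolysis calculated from supernatant absorbance at 570 nm.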

MRE-induced ALI = assay: Comparison with ceftazidime in MRE-infected mice; type: in vivo, mouse; settings: ceftazidime/avibactam 32/8 mg kg^−1 subcutaneous every 12 hours; n = 12
[1] = tested on: human bronchial epithelial cells (BEAS-2B); assay: Cytocompatibility, MTT assay; type: cell-based; settings: 24-hour coincubation
Summary of the method: (§1)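 Cell lines grown with 10% FBS and 1% penicillin-streptomycin. Seeded at 1 × 10^4 cells per well and allowed 24 hours to attach. Medium then replaced with fresh medium containing test peptide at a range of concentrations. Viability read by MTT after 24 hours of co-incubation.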

[2] = tested on: human embryonic kidney (HEK) 293T; assay: Cytocompatibility, MTT assay; type: cell-based; settings: 24 h, n = 9
Summary of the method: as §1

[3] = tested on: HS-5 (human marrow stromal cells); assay: Cytocompatibility, MTT assay; type: cell-based; settings: 24 h, n = 9
Summary of the method: as §1

healthy mice = assay: Immunomodulation and toxicity in healthy mice; type: in vivo, mouse
[4] = Pharmacokinetic study of SPRAY-BLKR-NPs in ALI mice; type: in vivo, mouse
[5] = tested on: multidrug-resistant Escherichia coli (MRE); assay: MIC against MRE; type: cell-based; settings: n = 3 biologically replicates
DC2.4 = assay: Cytocompatibility, MTT assay; type: cell-based, murine; settings: 24 h, n = 9
Summary of the method: as §1

RAW264.7 = assay: Cytocompatibility, MTT assay; type: cell-based, murine; settings: 24 h, n = 9
Summary of the method: as §1

[6] = Pulmonary biodistribution of FITC-labeled peptide, CLSM; type: in vivo, mouse; settings: 128 μM, 50 μl intratracheal, 1 h
Summary of the method: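 Acute lung injury induced in BALB/c mice by intratracheal LPS (10 mg kg^−1). FITC-labelled peptide (128 μM, 50 μl) then given intratracheally, n = 3. Lungs taken 1 hour after dosing. Sections stained for CD68 (macrophages) with DAPI counterstain and imaged by confocal microscopy.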

[7] = tested on: bone marrow–derived macrophages (BMDMs); assay: M2 macrophage polarization of BMDMs, CD206/CD86 flow cytometry; type: cell-based, mouse; settings: M1 positive control LPS 10 ng ml^−1 and IFN-γ 20 ng ml^−1

For `CCN(c1nc(N)c(C(=O)NC(=N)N)nc1Cl)C(C)C` [EIPA, ethyl-isopropyl-amiloride], the “loss of BLKR uptake quantified by FITC intensity” value (“loss of BLKR uptake quantified” for short) (BMDMs) was 22.14%.

In the case of `CC[C@H](C)[C@H](NC(=O)[C@H](CC(C)C)NC(=O)[C@H](CCCNC(=N)N)NC(=O)[C@H](Cc1ccccc1)NC(=O)[C@H](Cc1ccccc1)NC(=O)Cc1ccc(-c2ccccc2)cc1)C(=O)N[C@@H](CCCNC(=N)N)C(=O)N[C@@H](Cc1ccc(O)cc1)C(=O)N[C@@H](CCSC)C(=O)N[C@@H](C)C(=O)N[C@@H](CCCCN)C(=O)O` [BRLI] ({Phenylacetyl(4-Ph)}-FFRLIRYMAK-OH), the hemolysis rate (red blood cells (RBCs); 128 μM) is reported as 7.49%.

With `CCCCC[C@@H](O)[C@H]1C(=O)O[C@H](C)[C@@H](O)/C=C/C=C/C=C/C=C/C=C(\C)[C@@H](O)C[C@H](O)C[C@H](O)C[C@H](O)C[C@H](O)C[C@H](O)C[C@@H]1O` [Filipin III] the “loss of BLKR uptake quantified” value (BMDMs) was 43.01%.

With `CC(C)(O/N=C(\C(=O)N[C@@H]1C(=O)N2C(C(=O)[O-])=C(C[n+]3ccccc3)CS[C@H]12)c1csc(N)n1)C(=O)O` [Ceftazidime] the 2-day survival rate (MRE-induced ALI) was 58.3%.

With `CN(C)CCCN1c2ccccc2Sc2ccc(Cl)cc21` [CPZ, chlorpromazine] the “loss of BLKR uptake quantified” value (BMDMs) was 24.47%.

For `CC[C@H](C)[C@H](NC(=O)[C@H](CCCCN)NC(=O)[C@H](Cc1ccccc1)NC(=O)[C@H](Cc1ccccc1)NC(=O)Cc1ccc(-c2ccccc2)cc1)C(=O)N[C@H](C(=O)N[C@@H](CCCCN)C(=O)N[C@H](C(=O)N[C@@H](C)C(=O)N[C@@H](CCCCN)C(=O)O)C(C)C)[C@@H](C)CC` [BKII] ({Phenylacetyl(4-Ph)}-FFKIIKVAK-OH), the hemolytic activity (red blood cells (RBCs)) was “no detectable hemolytic activity” and the “cytotoxicity toward BEAS-2B” value [1] was “no notable cytotoxicity”.

For `CC(C)C[C@H](NC(=O)[C@H](Cc1ccccc1)NC(=O)[C@H](Cc1ccccc1)NC(=O)Cc1ccc(-c2ccccc2)cc1)C(=O)N[C@@H](CCCCN)C(=O)N[C@@H](CCCNC(=N)N)C(=O)N[C@H](C(=O)N[C@@H](Cc1c[nH]c2ccccc12)C(=O)N[C@@H](CCCCN)C(=O)N[C@@H](CCCNC(=N)N)C(=O)O)C(C)C` [BLKR] ({Phenylacetyl(4-Ph)}-FFLKRVWKR-OH), the hemolytic activity (red blood cells (RBCs)) was “no detectable hemolytic activity”, the “cytotoxicity, HEK 293T” value [2] was “no significant cytotoxicity” and the “cytotoxicity, HS-5” value [3] was “no significant cytotoxicity”. The “monocyte infiltration in the alveolar site, histology” value (healthy mice; 128 or 256 μM, 50 μl twice) was “no monocyte infiltration was observed”, the “inflammatory cell infiltration in lung, histology” value (healthy mice; 512 or 1204 μM) was “inflammatory cell infiltration occurred in lung” and the “monocyte percentage in peripheral blood” value (healthy mice; all the tested concentrations, n = 3) was “no elevation of monocyte percentage”. The “BLKR left in entire respiratory tract” value ([4]; ALI mice, single dose 18.42 μg per mouse, 12 hours after administration) was about 10%, the “pulmonary area under the curve relative to kidney” value ([4]; within 24 hours) was over 154.13 times and the “pulmonary area under the curve relative to liver” value ([4]; within 24 hours) was “more than 47.90 times”. The “MIC against MRE” value [5] was 16 µM (≈ 23.6 µg/mL), the “cytotoxicity, DC2.4” value (DC2.4) was “no significant cytotoxicity” and the “cytotoxicity, RAW264.7” value (RAW264.7) was “no significant cytotoxicity”. The “cytotoxicity toward BEAS-2B” value [1] was “no notable cytotoxicity”.

In the case of `CC(C)C[C@H](N)C(=O)N[C@@H](CCCCN)C(=O)N[C@@H](CCCNC(=N)N)C(=O)N[C@H](C(=O)N[C@@H](Cc1c[nH]c2ccccc12)C(=O)N[C@@H](CCCCN)C(=O)N[C@@H](CCCNC(=N)N)C(=O)O)C(C)C` [LKR] (H-LKRVWKR-OH), the “accumulation in injured lung tissue” value [6] is reported as “extremely little accumulation”.

With lipopolysaccharide [LPS] the “CD86+ macrophage in the total population” value [7] was “more than 80%”.
